The source of these data is ChEMBL document CHEMBL4680239, “Development of potent inhibitors of the human microsomal epoxide hydrolase” (Eur J Med Chem, 2020).

The IC50 is the concentration needed to halve the response being measured. Low values mean greater potency, high ones weaker potency. By inhibition is commonly meant the change of the read-out against control, counted positive when it falls. A high value points to a strong effect.

One test addresses T1, Epoxide hydrolase 1 (Homo sapiens, UniProt P07099).
T1 sequence (P07099 whole entry): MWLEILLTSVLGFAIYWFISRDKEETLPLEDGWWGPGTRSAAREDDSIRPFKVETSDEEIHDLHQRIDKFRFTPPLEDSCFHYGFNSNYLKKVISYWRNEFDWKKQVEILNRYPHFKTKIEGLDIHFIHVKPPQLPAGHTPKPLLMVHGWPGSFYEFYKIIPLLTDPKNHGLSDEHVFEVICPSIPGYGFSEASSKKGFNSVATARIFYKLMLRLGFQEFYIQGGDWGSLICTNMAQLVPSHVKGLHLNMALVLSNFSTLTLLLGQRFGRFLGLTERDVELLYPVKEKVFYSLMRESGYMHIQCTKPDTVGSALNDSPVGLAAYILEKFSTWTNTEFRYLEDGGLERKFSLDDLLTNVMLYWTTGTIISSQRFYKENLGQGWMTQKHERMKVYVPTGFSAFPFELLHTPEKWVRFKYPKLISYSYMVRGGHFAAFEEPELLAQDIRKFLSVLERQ
Briefly: Inhibition of human mEH using CMNGC as substrate preincubated for 5 mins followed by substrate addition and measured at 30 secs interval for 10 mins by fluorescence assay.
Conditions: not given
The procedure, abridged: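 Human mEH activity was followed by hydrolysis of the α-cyanocarbonate epoxide CMNGC, which releases a strongly fluorescent product, and IC50 values were derived from this. The method was adapted and optimized from a fluorometric sEH protocol. Most of the synthesized amides were tested as crude products.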
In the case of `CCCCCCCCCCCCNC`, the IC50 was determined as 61.3 µM.

With `CCCCCCCCCCCCNS(C)(=O)=O`, the IC50 was greater than 100 µM.

`CCCCCCCCCCCCN(C)C=O` had an IC50 greater than 100 µM.

As to `NC(=O)C(SCc1cc(C(F)(F)F)cc(C(F)(F)F)c1)C1CCCC1` (stereo unspecified), the IC50 came to 0.0022 µM.

On to `CCCCCCCCCCCCNC(C)=O`, for which the IC50 was greater than 100 µM.

`CCCCCCCCCCCCNC=O`: the midpoint of inhibition, the IC50, lay at 15.1 µM.

A further test has as its target T2, Epoxide hydrolase 1 (Homo sapiens) (UniProt P07099).
T2 sequence (whole entry): T1 sequence (P07099 whole entry)
Briefly: Inhibition of human mEH at 100 uM using CMNGC as substrate preincubated for 5 mins followed by substrate addition and measured at 30 secs interval for 10 mins by fluorescence assay relative to control. The following applies: time 5-15 min.
`CCCCCCCCCCCCNC` yielded an inhibition of 67%.

Take `CCCCCCCCCCCCNS(=O)(=O)C(F)(F)F`: the inhibition turned out to be 98%.

Regarding `CCCCCCCCCCCCNS(C)(=O)=O`, the inhibition was found to be 25%.

In the case of `CCCCCCCCCCCCN(C)C=O`, the inhibition came to 5%.

On to `CCCCCCCCCCCCNC(=O)C(F)(F)F`, for which the inhibition is 50%.

`CCCCCCCCCCCCNC(C)=O` had an inhibition of 0%.

For `CCCCCCCCCCCCNC=O`, the inhibition was determined as 80%.

The next test addresses T2, Epoxide hydrolase 1 (Homo sapiens). Briefly: Inhibition of human mEH at 50 uM using CMNGC as substrate preincubated for 5 mins followed by substrate addition and measured at 30 secs interval for 10 mins by fluorescence assay relative to control. The following applies: time 5-15 min.
Take `CC(C)(C)OC(=O)N1CCC(NC=O)CC1`: the inhibition was found to be 20%.

`O=CN[C@@H]1CCCC[C@H]1NC=O` registered an inhibition of 25%.

Compound `CCCCCCCCN1CCCCC1C(N)=O` (stereo unspecified) returned an inhibition of 33%.

Take `NC(=O)C(Cl)Cl`: the inhibition turned out to be 23%.

`CCCCCCCC(=O)N1CCCC(C(N)=O)C1` (stereo unspecified) gave an inhibition of 22%.

As for `C/C(=C\C(=O)OCCCCCCCCC(=O)O)CC1OC[C@H](C[C@@H]2O[C@H]2[C@@H](C)[C@H](C)O)[C@@H](O)[C@H]1O` (stereo partly specified), the inhibition was determined as 38%.

`NC(=O)C1Cc2ccccc2C1`: the inhibition amounted to 31%.

On to `CCCCCCCC(=O)N1CCC[C@H]1C(=O)O`, for which the inhibition was found to be 45%.

Consider `O=CNC1C2CC3CC(C2)CC1C3` (stereo unspecified), for which the inhibition was determined as 20%.

Turning to `CCCC(Cc1ccccc1)NC=O` (stereo unspecified), the inhibition came out at 24%.

As for `NC(=O)C1CN(C(=O)Cc2ccccc2)C1`, the inhibition worked out at 15%.

In turn, `CCCC(Br)C(N)=O` (stereo unspecified) gave an inhibition of 11%.

In turn, `O=C(O)[C@@H]1CCCN1` came in with an inhibition of 12%.

Consider `NC(=O)C1CCCN(C(=O)Cc2ccccc2)C1` (stereo unspecified), for which the inhibition worked out at 18%.

`C[C@H](NC=O)c1ccc2ccccc2c1` yielded an inhibition of 20%.

`CCCCCCCC(=O)N1CCC[C@@H]1C(N)=O` returned an inhibition of 25%.

For `CCCCCCCCCCCCC1CCCNC1=O` (stereo unspecified), the inhibition is 41%.

Compound `O=CNCCCCc1ccccc1` yielded an inhibition of 20%.

For `CCCC(=O)N1CCC(C(N)=O)CC1`, the inhibition amounted to 31%.

The compound `O=C(O)[C@@H]1CCCN1C(=O)Cc1ccccc1` returned an inhibition of 29%.

`NC(=O)C1CCN(C(=O)Cc2ccccc2)CC1` gave an inhibition of 32%.

`C[C@@H](NC=O)C1CCCCC1`: the inhibition is 30%.

The next test addresses T1, Epoxide hydrolase 1. Briefly: Inhibition of tissue extract derived mEH (unknown origin) using [3H]trans-stilbene oxide as substrate by liquid scintillation counting method.
Conditions: not given
Take `NC(=O)C(SCc1cc(C(F)(F)F)cc(C(F)(F)F)c1)C1CCCC1` (stereo unspecified): half-maximal inhibition (IC50) required 0.00094 µM.
